# ChEMBL document CHEMBL3616436, “Synthesis, cytotoxicity and antimicrobial activity of thiourea derivatives incorporating 3-(trifluoromethyl)phenyl moiety” (Eur J Med Chem, 2015)
# Calls of active or inactive are those of the source. The calls are words filed in the database; no cut-off is given here.
# Tests used:
# [1] = test system: Pseudomonas aeruginosa; assay: Antimicrobial activity against Pseudomonas aeruginosa NCTC 6749 after 18 hrs by twofold serial microdilution method; format: functional, organism-based
# [2] = test system: Escherichia coli; assay: Antimicrobial activity against Escherichia coli ATCC 10538 after 18 hrs by twofold serial microdilution method; format: functional, organism-based
# [3] = Cytotoxicity against BHK cells assessed as cell viability after 48 to 96 hrs by MTT assay; format: cell-based, Mesocricetus auratus; settings: hamster
# [4] = test system: Candida albicans; assay: Antimicrobial activity against Candida albicans ATCC 90028 after 24 hrs by twofold serial microdilution method; format: functional, organism-based
# [5] = test system: Human immunodeficiency virus 1; assay: Antiviral activity against HIV1 3B infected in human MT4 cells assessed as protection against virus-induced cytopathogenicity by MTT assay; format: functional, organism-based; settings: Human immunodeficiency virus 1, 3B
# [6] = test system: Mycobacterium tuberculosis; assay: Antimycobacterial activity against drug-sensitive Mycobacterium tuberculosis Spec. 192; format: functional
# Procedure, shortened: (§1)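 Classical test-tube successive-dilution method in Youmans' modification of Proskauer and Beck liquid medium with 10% bovine serum. Inoculum came from 14-day cultures. DMSO stock was 10 mg/mL, diluted geometrically in medium. Tubes were incubated at 37 °C. Concentrations tested were 3.1, 6.2, 12.5, 25, 50 and 100 µg/ml. MIC is the minimum concentration inhibiting growth relative to compound-free tubes.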
# [7] = test system: Mammalian orthoreovirus 1; assay: Antiviral activity against Reovirus type-1 ATCC VR-214 infected in BHK cells assessed as protection against virus-induced cytopathogenicity after 3 to 4 days by MTT assay; format: functional, cell-based; settings: Mammalian orthoreovirus 1, ATCC VR-214, BHK
# Procedure, shortened: (§2)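 Cells seeded in 96-well plates (BHK 5x10^4, MDBK 3x10^4 cells/well), grown overnight to confluence, infected at m.o.i. 0.01 (BHK for Reo-1, MDBK for BVDV); serial compound dilutions in maintenance medium with 0.5% inactivated FBS added after 1 h; viability by MTT after 3–4 days at 37°C; EC50 for 50% protection by linear regression.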
# [8] = test system: Vesicular stomatitis virus; assay: Antiviral activity against Vesicular stomatitis virus ATCC VR 1540 infected in African green monkey Vero 76 cells assessed as reduction of virus-plaque formation after 2 days by crystal violet staining; format: functional, organism-based; settings: ATCC VR 1540, Vero, 48 h
# [9] = test system: Bordetella bronchiseptica; assay: Antimicrobial activity against Bordetella bronchiseptica ATCC 4617 after 18 hrs by twofold serial microdilution method; format: functional, organism-based
# [10] = Cytotoxicity against African green monkey Vero 76 cells assessed as cell viability after 48 to 96 hrs by crystal violet staining; format: cell-based; settings: chlorocebus sabaeus
# [11] = test system: Pseudomonas aeruginosa; assay: Antimicrobial activity against Pseudomonas aeruginosa ATCC 15442 after 18 hrs by twofold serial microdilution method; format: functional, organism-based
# [12] = test system: Poliovirus 1; assay: Antiviral activity against Poliovirus type 1 ATCC VR-1562 infected in African green monkey Vero 76 cells assessed as reduction of virus-plaque formation after 2 days by crystal violet staining; format: functional, organism-based; settings: Enterovirus C, ATCC VR-1562, Vero, 48 h
# [13] = test system: Escherichia coli; assay: Antimicrobial activity against Escherichia coli NCTC 8196 after 18 hrs by twofold serial microdilution method; format: functional, organism-based
# [14] = test system: Yellow fever virus; assay: Antiviral activity against Yellow fever virus 17D infected in BHK cells assessed as protection against virus-induced cytopathogenicity after 3 to 4 days by MTT assay; format: functional, cell-based
# [15] = Cytotoxicity against human MT4 cells; format: cell-based
# [16] = test system: Candida albicans; assay: Antimicrobial activity against Candida albicans ATCC 10231 after 24 hrs by twofold serial microdilution method; format: functional, organism-based
# [17] = test system: Escherichia coli; assay: Antimicrobial activity against Escherichia coli ATCC 25922 after 18 hrs by twofold serial microdilution method; format: functional, organism-based
# [18] = test system: Mycobacterium tuberculosis; assay: Antimycobacterial activity against Mycobacterium tuberculosis H37Rv ATCC 25618; format: functional; procedure, shortened: as §1
# [19] = test system: Coxsackievirus B5; assay: Antiviral activity against Human coxsackievirus B5 ATCC VR-29 infected in African green monkey Vero 76 cells assessed as reduction of virus-plaque formation after 3 days by crystal violet staining; format: functional, organism-based; settings: Enterovirus B, ATCC VR-29, Vero, 72 h
# Procedure, shortened: (§3)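 Plaque reduction: Vero-76 at 2x10^5 cells/well grown to confluent monolayers, infected 2 h at 50–100 PFU/well; after removing unadsorbed virus, overlay of D-MEM, 1% inactivated FBS, 0.75% methylcellulose with or without serial compound dilutions; 3 days at 37°C, fixed and stained with crystal violet in 50% ethanol, plaques counted; EC50 by linear regression.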
# [20] = Antiviral activity against Bovine viral diarrhea virus 1-NADL ATCC VR-534 infected in MDBK cells assessed as protection against virus-induced cytopathogenicity after 3 to 4 days by MTT assay; format: functional, cell-based; settings: Bovine viral diarrhea virus isolates and strains, ATCC VR-534, MDBK; procedure, shortened: as §2
# [21] = test system: Human alphaherpesvirus 1; assay: Antiviral activity against Human herpesvirus 1 KOS ATCC VR-1493 infected in African green monkey Vero 76 cells assessed as reduction of virus-plaque formation after 3 days by crystal violet staining; format: functional, organism-based; settings: Human alphaherpesvirus 1, KOS ATCC VR1493, Vero, 72 h; procedure, shortened: as §3
# [22] = test system: Vaccinia virus; assay: Antiviral activity against Human Vaccinia virus ATCC VR-1549 infected in African green monkey Vero 76 cells assessed as reduction of virus-plaque formation after 3 days by crystal violet staining; format: functional, organism-based; settings: Orthopoxvirus vaccinia, ATCC VR-1549, Vero, 72 h
# [23] = test system: Candida parapsilosis; assay: Antimicrobial activity against Candida parapsilosis ATCC 22019 after 24 hrs by twofold serial microdilution method; format: functional, organism-based
# [24] = test system: Pseudomonas aeruginosa; assay: Antimicrobial activity against Pseudomonas aeruginosa ATCC 27863 after 18 hrs by twofold serial microdilution method; format: functional, organism-based
# [25] = Cytotoxicity against bovine MDBK cells assessed as cell viability after 48 to 96 hrs by MTT assay; format: cell-based, Bos taurus; settings: cattle
compound,measurement,setting,value
CCCCc1ccc(NC(=S)Nc2cccc(C(F)(F)F)c2)c(C)c1,Activity,[1],inactive
same,Activity,[2],inactive
same,CC50,[3],9 µM
same,Activity,[4],inactive
same,EC50,[5],> 43 µM
same,MIC,[6],100 µg/mL
same,EC50,[7],> 9 µM
same,EC50,[8],> 18 µM
same,Activity,[9],inactive
same,CC50,[10],18 µM
same,Activity,[11],inactive
same,EC50,[12],> 18 µM
same,Activity,[13],inactive
same,EC50,[14],> 9 µM
same,CC50,[15],43 µM
same,Activity,[16],inactive
same,Activity,[17],inactive
same,MIC,[18],50 µg/mL
same,EC50,[19],> 18 µM
same,EC50,[20],> 10 µM
same,EC50,[21],> 18 µM
same,EC50,[22],> 18 µM
same,Activity,[23],inactive
same,Activity,[24],inactive
same,CC50,[25],10 µM
